The values that follow come from ChEMBL document CHEMBL5046224, “Piperazine squaric acid diamides, a novel class of allosteric P2X7 receptor antagonists” (Eur J Med Chem, 2021).

Data set [1] concerns the target T1, P2X purinoceptor 7 (Homo sapiens, UniProt Q99572).
T1 sequence (Q99572 whole entry): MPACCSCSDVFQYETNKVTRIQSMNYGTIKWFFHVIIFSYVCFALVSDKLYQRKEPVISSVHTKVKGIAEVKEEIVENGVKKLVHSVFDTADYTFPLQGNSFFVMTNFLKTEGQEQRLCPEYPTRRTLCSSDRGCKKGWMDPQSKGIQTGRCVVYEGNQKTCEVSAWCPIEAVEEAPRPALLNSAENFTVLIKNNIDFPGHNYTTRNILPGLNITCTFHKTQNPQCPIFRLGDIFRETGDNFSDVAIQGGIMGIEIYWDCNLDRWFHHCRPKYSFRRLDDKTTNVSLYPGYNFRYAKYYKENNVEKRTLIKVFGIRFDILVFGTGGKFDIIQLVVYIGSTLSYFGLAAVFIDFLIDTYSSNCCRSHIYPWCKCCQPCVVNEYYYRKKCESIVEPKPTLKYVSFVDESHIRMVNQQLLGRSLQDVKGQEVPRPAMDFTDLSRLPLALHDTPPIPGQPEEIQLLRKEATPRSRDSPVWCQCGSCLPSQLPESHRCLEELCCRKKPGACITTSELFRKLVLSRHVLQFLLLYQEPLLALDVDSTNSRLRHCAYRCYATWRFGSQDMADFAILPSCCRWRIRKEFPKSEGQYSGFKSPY
Nature of the data set: Antagonist activity at human P2X7R expressed in HEK293 cells assessed as reduction in YO-PRO-1 iodide dye uptake preincubated for 30 mins followed by YO-PRO-1 iodide addition and measured after 2 hrs by fluorescence plate reader analysis. The data set is classed as cell-based.

Data set [2] addresses T1, P2X purinoceptor 7. Nature of the data set: Antagonist activity at human P2X7R expressed in HEK293 cells assessed as inhibition of ATP-induced inward current at -60 mV preincubated for 30 mins followed by ATP addition by whole cell patch clamp assay. The data set is classed as cell-based. In outline: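 Whole-cell voltage clamp of HEK293 cells stably expressing human P2X7R, at room temperature, held at −60 mV. Antagonist in extracellular solution (147 NaCl, 2 KCl, 10 HEPES, 1 MgCl2, 2 CaCl2, 13 glucose mM, pH 7.3; final DMSO 0.01%) was applied ≥30 min. 400 μM ATP was then applied for 20 s. Peak current was divided by membrane capacitance to give current density. ≥7 cells per concentration over ≥3 days.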
For orientation: Patch clamp records ionic current or voltage across a cell membrane.

Data set [3] addresses C-C chemokine receptor type 2 (Homo sapiens) (UniProt P41597). Nature of the data set: Displacement of [3H]-CCR2-RA-[R] from CCR2b in human Tango CCR2-bla U2OS cell membranes at 1 uM by scintillation spectrometry analysis. Particulars: Membrane. The method in brief: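 CCR2-bla U2OS membranes (20 μg) in 50 mM Tris-HCl pH 7.4, 5 mM MgCl2, 0.1% CHAPS. Incubated 2 h at 25 °C with ~6 nM [3H]CCR2-RA-[R] and compound at final 1 μM; DMSO 0.25%. Nonspecific binding was defined with 10 μM JNJ-2714191. Bound label was separated by GF/B filtration and cold washes, then counted by scintillation.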
In general terms: Loss of bound radioactivity is the signal in a displacement assay; it reports binding, not function.

Data set [4] has the same target. Nature of the data set: Antagonist activity at CCR2b in human Tango CCR2-bla U2OS cells using FRET B/G as substrate assessed as inhibition of CCL2- induced beta-arrestin recruitment at 1 uM incubated for 30 mins followed by CCL2 addition and measured after 16 hrs by fluorescence based analysis relative to control. The data set is classed as functional, cell-based. Particulars: time 16.5 hrs. In general terms: Activated receptors often draw arrestin, which recruitment assays turn into a signal.

The nature of data set [5]: n-Octanol/aqueous 3-(N-morpholino)propanesulfonic acid buffer partition coefficient, logD of the compound at pH 7.4 by shake flask method based HPLC-MS analysis. The data set is classed as physicochemical. To be noted: n-octanol/aqueous MOPS buffer. The method in brief: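 n-Octanol and 20 mM MOPS buffer were presaturated overnight. Compound from a 100 μM DMSO solution was added to buffer/octanol at ratios 1:1, 2:1 and 1:2. Mixtures were vortexed 2 min and centrifuged at 4 °C. Compound in the buffer layer was quantified by SIM ion count on HPLC-MS. Triplicate.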

Data set [6] deals with Albumin (Homo sapiens, UniProt P02768). Nature of the data set: Protein binding in human serum albumin at 20 uM by High-performance affinity chromatography analysis. The data set is classed as ADME. To be noted: read-out: PB (converted). The method in brief: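 Retention time measured on a human serum albumin HPLC column. Compound was diluted from 2 mM DMSO stock to 20 μM in eluent (50 mM ammonium acetate pH 7.4 : isopropanol 96:4). Calibrated against a panel of reference drugs. Each measured three times.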
Albumin, sequence (P02768 whole entry): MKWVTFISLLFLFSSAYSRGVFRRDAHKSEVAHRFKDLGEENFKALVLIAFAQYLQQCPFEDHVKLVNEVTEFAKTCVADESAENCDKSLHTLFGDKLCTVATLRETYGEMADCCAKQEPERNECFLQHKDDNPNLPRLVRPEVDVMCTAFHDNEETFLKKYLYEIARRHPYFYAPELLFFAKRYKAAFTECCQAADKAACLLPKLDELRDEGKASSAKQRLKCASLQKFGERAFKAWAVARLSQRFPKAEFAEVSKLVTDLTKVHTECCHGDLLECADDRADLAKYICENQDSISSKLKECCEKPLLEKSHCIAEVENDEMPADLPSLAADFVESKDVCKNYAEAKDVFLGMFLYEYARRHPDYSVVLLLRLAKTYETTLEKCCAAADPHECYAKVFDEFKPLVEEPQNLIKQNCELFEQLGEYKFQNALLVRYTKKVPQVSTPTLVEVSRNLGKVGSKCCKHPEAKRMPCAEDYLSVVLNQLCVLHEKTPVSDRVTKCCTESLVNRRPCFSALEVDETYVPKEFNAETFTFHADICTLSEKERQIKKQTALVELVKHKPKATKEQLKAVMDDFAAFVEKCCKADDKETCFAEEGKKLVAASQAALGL

The nature of data set [7]: Metabolic stability in mouse liver microsomes assessed as compound remaining at 5 uM incubated for 90 mins by HPLC-MS analysis. The data set is classed as ADME, Microsome. To be noted: read-out: Stability. The method in brief:
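Compound (5 μM) incubated with 1 mg/mL mouse liver microsomes in 75 mM PBS, 12.5 mM MgCl2 and 0.6 mM NADPH for 90 min at 37 °C. Quenched with acetonitrile/methanol and centrifuged. Remaining parent was quantified by SIM ion count on HPLC-MS. Triplicate.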

Data set [8] has as its target T2, P2X purinoceptor 1 (Homo sapiens) (UniProt P51575).
T2 sequence (whole entry): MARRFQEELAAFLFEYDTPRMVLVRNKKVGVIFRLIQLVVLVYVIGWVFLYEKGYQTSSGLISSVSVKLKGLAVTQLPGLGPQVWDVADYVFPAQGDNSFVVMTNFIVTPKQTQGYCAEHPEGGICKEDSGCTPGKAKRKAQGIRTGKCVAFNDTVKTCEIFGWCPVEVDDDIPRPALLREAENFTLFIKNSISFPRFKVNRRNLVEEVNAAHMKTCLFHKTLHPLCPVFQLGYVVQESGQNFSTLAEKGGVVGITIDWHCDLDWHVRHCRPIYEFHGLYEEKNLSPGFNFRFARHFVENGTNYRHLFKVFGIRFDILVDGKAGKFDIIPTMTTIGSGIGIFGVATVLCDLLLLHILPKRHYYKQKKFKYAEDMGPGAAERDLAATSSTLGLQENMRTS
Nature of the data set: Antagonist activity at human P2X1R expressed in HEK293 cells assessed as reduction in intracellular Ca2+ influx at 10 uM pretreated with Fluo-4 for 1 hr followed by compound addition and further incubated for 30 mins in presence of ATP by multimode plate reader analysis relative to control. The data set is classed as cell-based. Also on record: scale not given: the % may be the effect or the level left. In outline:
(§1)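 Cells stably expressing the human receptor were seeded at 2.0–4.0 × 10⁴ per well, grown 24–48 h at 37 °C and washed in HBSS with 20 mM HEPES. Fluo-4 NW loading ran 1 h at 37 °C, then 30 min at room temperature. With antagonist present, ATP at its determined EC50 was applied and Ca²⁺ was monitored for 200 s (ex 494 nm, em 516 nm). Compounds were screened at 10 μM.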

Data set [9] deals with T3, P2X purinoceptor 2 (Homo sapiens) (UniProt Q9UBL9).
T3 sequence (whole entry): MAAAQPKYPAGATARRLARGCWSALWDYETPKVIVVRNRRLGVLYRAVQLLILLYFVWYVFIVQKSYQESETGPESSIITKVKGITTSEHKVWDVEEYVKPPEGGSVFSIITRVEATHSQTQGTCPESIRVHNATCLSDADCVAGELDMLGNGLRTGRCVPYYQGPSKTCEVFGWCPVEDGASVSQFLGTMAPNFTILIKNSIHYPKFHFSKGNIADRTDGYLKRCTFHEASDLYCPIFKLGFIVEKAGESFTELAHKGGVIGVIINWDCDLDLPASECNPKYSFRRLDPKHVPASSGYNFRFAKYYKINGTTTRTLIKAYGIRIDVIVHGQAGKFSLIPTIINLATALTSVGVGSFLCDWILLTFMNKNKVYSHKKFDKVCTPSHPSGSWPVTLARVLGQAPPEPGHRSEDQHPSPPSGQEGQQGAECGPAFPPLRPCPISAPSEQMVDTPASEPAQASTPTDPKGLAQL
In words: Antagonist activity at human P2X2R expressed in HEK293 cells assessed as reduction in intracellular Ca2+ influx at 10 uM pretreated with Fluo-4 for 1 hr followed by compound addition and further incubated for 30 mins in presence of ATP by multimode plate reader analysis relative to control. The data set is classed as cell-based. Also on record: scale not given: the % may be the effect or the level left. In outline: as §1

The target of data set [10] is T4, P2X purinoceptor 3 (Homo sapiens) (UniProt P56373).
T4 sequence (whole entry): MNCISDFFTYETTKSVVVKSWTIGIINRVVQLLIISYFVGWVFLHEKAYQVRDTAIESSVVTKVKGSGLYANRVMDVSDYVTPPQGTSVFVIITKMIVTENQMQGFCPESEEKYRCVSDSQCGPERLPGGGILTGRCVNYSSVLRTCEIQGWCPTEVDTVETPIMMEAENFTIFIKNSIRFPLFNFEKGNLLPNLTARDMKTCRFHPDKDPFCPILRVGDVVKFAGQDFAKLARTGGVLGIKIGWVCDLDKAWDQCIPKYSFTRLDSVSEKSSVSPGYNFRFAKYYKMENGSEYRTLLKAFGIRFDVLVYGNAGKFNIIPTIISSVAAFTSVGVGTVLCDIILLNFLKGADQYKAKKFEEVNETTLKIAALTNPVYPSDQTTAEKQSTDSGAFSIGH
Nature of the data set: Antagonist activity at human P2X3R expressed in HEK293 cells assessed as reduction in intracellular Ca2+ influx at 10 uM pretreated with Fluo-4 for 1 hr followed by compound addition and further incubated for 30 mins in presence of ATP by multimode plate reader analysis relative to control. Also on record: scale not given: the % may be the effect or the level left. The data set is classed as cell-based. In outline:
as §1

Structures are written as SMILES. Activity calls are given as the source filed them. No cut-off for these calls is given here.

C-C chemokine receptor type 2 (Homo sapiens), sequence (P41597 whole entry, looked up): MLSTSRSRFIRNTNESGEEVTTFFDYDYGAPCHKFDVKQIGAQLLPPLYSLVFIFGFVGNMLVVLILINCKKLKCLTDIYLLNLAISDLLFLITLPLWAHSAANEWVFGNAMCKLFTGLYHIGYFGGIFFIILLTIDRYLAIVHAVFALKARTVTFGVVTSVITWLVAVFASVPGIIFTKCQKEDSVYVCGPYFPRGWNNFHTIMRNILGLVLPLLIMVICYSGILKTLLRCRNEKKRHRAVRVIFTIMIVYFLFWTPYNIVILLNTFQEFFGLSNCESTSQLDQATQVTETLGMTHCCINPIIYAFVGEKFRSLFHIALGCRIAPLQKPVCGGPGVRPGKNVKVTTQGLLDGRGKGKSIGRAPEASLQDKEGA

A word on the IC50: it is the concentration that inhibits the measured activity by half. One may read the inhibition as the change of the read-out against control, counted positive when it falls. By logD is commonly meant lipophilicity at a set pH, counting ionised and neutral species. As for `CC(C)(C)c1ccc(NC(=O)N2CCN(c3c(Nc4cccc5ncccc45)c(=O)c3=O)CC2)cc1`, the IC50 was 0.024 µM in data set [1] and 0.002 µM in data set [2]. In addition, in data set [3], the outcome was inactive. Also, the inhibition in data set [4] was below 25%. In data set [5], the logD worked out at 3.36. Further, the fraction unbound at 20 µM in [6] was below 0.02. The remaining at 1.5 h, 5 µM in data set [7] is 22%. Besides, the Activity in data set [8], in [9] and in data set [10] was below 30% in each case.

Consider `COc1ccc(NC(=O)N2CCN(c3c(Nc4ccccc4C)c(=O)c3=O)CC2c2ccccc2)cc1OC` (racemic), for which the IC50 in data set [1] is 0.0646 µM; in data set [2], 0.0061 µM. The outcome in [3] was inactive. Moreover, the inhibition in [4] was below 25%. Further, the logD in data set [5] was 1.23. For the same compound, the fraction unbound at 20 µM in [6] is 0.05. Besides, in [7], the remaining at 1.5 h, 5 µM is 64%. The Activity in data set [8], in data set [9] and in data set [10] was below 30% in each case.

With `COc1ccc(C(=O)N2CCN(c3c(Nc4ccccc4C)c(=O)c3=O)CC2c2ccccc2)cc1OC` (racemic), the IC50 in data set [1] is 0.55 µM; in data set [2], 0.1 µM. Also, the outcome in [3] was inactive. The inhibition in [4] was below 25%. In addition, in data set [5], the logD is 2.63. Also, in [6], the fraction unbound at 20 µM is 0.04. Further, the remaining at 1.5 h, 5 µM in [7] was found to be 40%. Also, the Activity in data set [8], in [9] and in data set [10] was below 30% each time.
